Assay outcomes deposited in PubChem BioAssay by Sanford-Burnham Center for Chemical Genomics.
An excerpt weighted towards active compounds, which were near 1.2% of everything screened.
Diaph act CS: compounds boosting diaphorase resazurin reduction – biochemical, uHTS, resorufin fluorescence, counter-screen for diaphorase-coupled primary assays, primary screen; Diaphorase/resazurin coupled assay, 16 min; active compounds read high; 1 = vehicle wells, 0 = NADH-free wells; activation factor at 20 µM; 0.005% of 190,000 active; AID 1229, 2008;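 active = diaphorase activity raised at least twofold by the compound at 20 µM; inactive = activation factor below 2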
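test system = bacterial diaphorase enzyme (C. kluyveri) | quantity = enzyme 0.07 U/mL final | reagent = NADH substrate 0.114 mM plus resazurin dye 0.1 mM, final | incubation = 16 min enzyme reaction, ambient temperature | buffer or medium = HEPES pH 7.4 buffer with MgCl2 and Tween 20 | signal = fluorescence of resorufin, 544 nm excitation, 590 nm emission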
PfG6PD inh: PfG6PD enzyme inhibitors, primary screen, biochemical, fluorescence intensity, uHTS; PfGluPho enzyme, NADPH resazurin-diaphorase fluorescence; inhibition, % at 20 µM; 0.78% of 350,000 active;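 active = inhibition reaching at least a set limit at 20 µM in the primary screen, cut at about 59% in these data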
Diaphorase inh: diaphorase inhibitors and chemical oxidizers, primary screen, counter-screen for diaphorase-coupled primary assays, biochemical, uHTS, resorufin fluorescence; 0.69% of 190,000 active; diaphorase resazurin-to-resorufin fluorescence, NADH, 16 min; bacterial (C. kluyveri) enzyme, not human; AID 1217, 2008; inhibition, % at 20 µM;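 active = primary screen inhibition at 20 µM above a set limit, cut at about 50% in these data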
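controls = No-NADH positive control and DMSO neutral control | system = Clostridium kluyveri diaphorase enzyme | timing = reaction incubation of 16 min at room temperature | signal = resorufin fluorescence 544/590 nm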
G6PDH counter: L. mesenteroides G6PDH inhibitors, counter-screen for G6PDH-coupled screening assays, biochemical, Leuconostoc mesenteroides enzyme. glucose-6-phosphate dehydrogenase [Leuconostoc mesenteroides]. Purified L. mesenteroides G6PDH, diaphorase/resazurin coupled fluorescence, 45 min. inhibition, % at 5 µM. 0.12% of 200,000 active. AID 1020, 2008; in the data active = inhibition above about 50%
HKDC1 inhibitor: HKDC1 hexokinase inhibitors, primary screen, biochemical, fluorescence, uHTS. Q2TB90. AID 493160, 2011. inhibition, % at 20 µM. recombinant HKDC1, G6PDH/diaphorase resazurin coupled fluorescence. 0.16% of 340,000 active;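 active = inhibition above about 35% when tested at 20 µM, limit read from the data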
Target sequence (Q2TB90 whole entry, looked up): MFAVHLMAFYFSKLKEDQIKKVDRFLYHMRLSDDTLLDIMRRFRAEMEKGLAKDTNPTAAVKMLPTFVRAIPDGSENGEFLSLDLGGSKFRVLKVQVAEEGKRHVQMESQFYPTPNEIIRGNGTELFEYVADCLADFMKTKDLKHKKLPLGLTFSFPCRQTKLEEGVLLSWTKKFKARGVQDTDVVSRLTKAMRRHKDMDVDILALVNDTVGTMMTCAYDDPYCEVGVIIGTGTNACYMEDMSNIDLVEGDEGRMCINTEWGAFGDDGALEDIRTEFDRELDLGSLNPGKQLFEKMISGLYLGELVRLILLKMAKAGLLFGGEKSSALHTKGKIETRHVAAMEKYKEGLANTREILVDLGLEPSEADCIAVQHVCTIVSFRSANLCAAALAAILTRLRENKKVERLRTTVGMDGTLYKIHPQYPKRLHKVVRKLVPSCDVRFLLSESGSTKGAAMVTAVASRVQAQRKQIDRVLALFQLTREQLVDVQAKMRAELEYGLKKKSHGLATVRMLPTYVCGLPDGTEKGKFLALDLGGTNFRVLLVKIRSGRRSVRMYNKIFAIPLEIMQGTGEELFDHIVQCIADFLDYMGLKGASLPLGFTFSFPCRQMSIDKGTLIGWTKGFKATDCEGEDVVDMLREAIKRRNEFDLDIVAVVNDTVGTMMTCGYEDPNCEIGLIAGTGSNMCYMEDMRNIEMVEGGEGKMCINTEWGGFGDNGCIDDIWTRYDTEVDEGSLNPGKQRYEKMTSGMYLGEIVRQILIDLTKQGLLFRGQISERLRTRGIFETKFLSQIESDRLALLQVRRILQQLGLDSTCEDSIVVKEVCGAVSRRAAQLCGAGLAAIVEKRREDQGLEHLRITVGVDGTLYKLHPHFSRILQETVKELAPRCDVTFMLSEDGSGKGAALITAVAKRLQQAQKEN
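Assay system: recombinant HKDC1 hexokinase; detection: coupled resazurin fluorescence, excitation 525 nm, emission 613 nm; benchmarks: DMSO-plus-enzyme-mix negative control, buffer-substituted positive control; compound dosing: single 20 µM dose; schedule: 90 min at room temperature in dark; also added: glucose plus 1 mM ATP as hexokinase substrates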
Large screens that a line does not name were inactive.

Cc1nn(-c2ccccc2)c(N2CCCC2)c1/C=N/NC(=O)c1ccccc1O	none
Cc1ccc(C)c(N(CC(=O)N/N=C/c2ccc(-c3ccc([N+](=O)[O-])cc3)o2)S(=O)(=O)c2ccccc2)c1	none
Cc1oc(-c2ccc(F)cc2)cc1-c1nn2c(-c3ccoc3C)nnc2s1	Diaphorase inh 57.5
CCOCc1cc(CN2CCC(CCC(=O)NC3CC3)CC2)ccc1OC	none (no result: Diaph act CS, Diaphorase inh, G6PDH counter)
CC(C)n1nc(C(=O)Nc2ccc3c(c2)OCO3)c2ccccc2c1=O	none (no result: Diaph act CS, Diaphorase inh, G6PDH counter)
N#CC1(NC(=O)COC(=O)c2cc(O)c3ccccc3c2O)CCCCC1	HKDC1 inhibitor 50 (no result: Diaph act CS, Diaphorase inh, G6PDH counter)
Cc1ccc(N(C(=O)CCl)C(C(=O)NC2CCCCC2)c2cccnc2)cc1C (stereo unspecified)	none
CSC(=NCc1cccnc1)NS(=O)(=O)c1cccs1	Diaphorase inh 74
O=[N+]([O-])c1ccc(Sc2cccc[n+]2[O-])c2nonc12	PfG6PD inh 115.0 (no result: Diaph act CS, Diaphorase inh, G6PDH counter)
O=C(CCc1nnc(-c2ccccc2)o1)c1ccc(Cl)cc1	none (no result: Diaph act CS, Diaphorase inh, G6PDH counter)
CC(NC(=O)/C(C#N)=C/c1ccco1)c1ccccc1 (stereo unspecified)	none (no result: Diaph act CS, Diaphorase inh, G6PDH counter)
CC1(C)Cc2c(cnn2-c2ccccc2)C(NC(=O)c2ccc[n+]([O-])c2)C1 (stereo unspecified)	none (no result: Diaph act CS, Diaphorase inh, G6PDH counter)
CCN1/C(=C/C=C/c2oc3ccc4ccccc4c3[n+]2CC)Oc2ccc3ccccc3c21	PfG6PD inh 60, HKDC1 inhibitor 51
NC(=O)C1=C[C@@H](c2ccc(C(F)(F)F)cc2)C[C@@H](OCc2ccc(CO)cc2)O1	Diaphorase inh 52.5
CCOc1ccc(-c2csc(/C(C#N)=C\c3ccc(O)c([N+](=O)[O-])c3)n2)cc1	Diaphorase inh 87
Cc1onc(-c2ccccc2)c1CNC(=O)C1COc2ccccc2O1 (stereo unspecified)	none (no result: Diaph act CS, Diaphorase inh, G6PDH counter)
Cc1ccc(CC#N)c(-c2c(CC#N)ccc(C)c2C)c1C	none (no result: Diaph act CS, Diaphorase inh, G6PDH counter, HKDC1 inhibitor)
COc1ccc(-c2noc(CCC(=O)NCCc3ccccc3)n2)cc1OC	none (no result: Diaph act CS, Diaphorase inh, G6PDH counter)
COc1ccc(CNC(=O)[C@@H]2CC=C[C@@H]3CCN(Cc4ccc(Cl)c(Cl)c4)C(=O)[C@@H]32)cc1	none (no result: Diaph act CS, Diaphorase inh, G6PDH counter)
c1csc(C2Nc3cccc4cccc(c34)N2)c1	Diaphorase inh 62
CCN(CC)P(=O)(c1ccccc1)c1c(C)nc2ccccn12 (stereo unspecified)	none (no result: Diaph act CS, Diaphorase inh, G6PDH counter)
CC(=O)SC(C[N+](=O)[O-])c1cn(C(C)=O)c2ccccc12 (stereo unspecified)	PfG6PD inh 63
CC(=O)C1=C(c2ccccc2)NC(=O)NC1c1ccc(O)c(O)c1 (stereo unspecified)	Diaphorase inh 54
Oc1c(CN2CCc3ccccc3C2)cc(Cl)c2cccnc12	Diaphorase inh 67.7
O=C1Nc2cc(Cl)ccc2Nc2cscc21	none (no result: Diaph act CS, Diaphorase inh, G6PDH counter)
Cn1nc(-c2ccc(Cl)cc2)nc2c(=O)n(C)c(=O)nc1-2	G6PDH counter 61.4 (no result: PfG6PD inh, HKDC1 inhibitor)
COc1ccc(C(=O)NC(=S)NNC(=O)c2cnccn2)cc1OC	Diaphorase inh 74
O=[N+]([O-])c1ccc(Cl)c(C2Nc3cccc4cccc(c34)N2)c1	Diaphorase inh 57.4
Brc1ccc(C2Nc3cccc4cccc(c34)N2)o1	Diaphorase inh 85
O=C(c1ccc([N+](=O)[O-])cc1)N1CCN(C(=O)c2ccco2)CC1	none
Cc1cccc(NC(=O)CC2Nc3cccc4cccc(c34)NC2=O)c1 (stereo unspecified)	Diaphorase inh 68
CC(C)(C)c1ccc(C(=O)NCC(=O)OCC(=O)c2ccc3c(c2)-c2ccccc2C3)cc1	none
Cc1[nH]c2ccccc2c1C(C[N+](=O)[O-])c1ccco1 (stereo unspecified)	Diaphorase inh 51
COc1cc(C(=S)N2CCOCC2)cc(Br)c1OS(=O)(=O)c1ccccc1	none (no result: Diaph act CS, Diaphorase inh, G6PDH counter)
Cc1ccc(C)c(NC(=O)CSc2nnc(NC(=O)C3CC3)s2)c1	none (no result: Diaph act CS, Diaphorase inh, G6PDH counter)
CC1=C(C)/C(=N\OS(=O)(=O)c2ccccc2)C=CC1=O	PfG6PD inh 112, Diaphorase inh 100
Cc1c(Nc2cc(N3CCCCCC3)c3nonc3c2[N+](=O)[O-])c(=O)n(-c2ccccc2)n1C	Diaphorase inh 51.4
COc1cc2c(cc1OC)C(c1ccccc1)N(S(C)(=O)=O)CC2 (stereo unspecified)	Diaphorase inh 81.5
Cc1ccc[n+](CC(=O)c2ccc(NC(=O)c3ccccc3)cc2)c1	none
Cc1sc2nc(CN3CCOCC3)[nH]c(=S)c2c1C	Diaphorase inh 73
CNc1ccc(S(=O)(=O)NCC(=O)OC(C)C(=O)N(C)Cc2ccccc2)cc1[N+](=O)[O-] (stereo unspecified)	none (no result: Diaph act CS, Diaphorase inh, G6PDH counter)
CC1CCN(C(=S)c2ccc(O)cc2)CC1	none
COc1ccc(CNC[C@@H](CCCCN(C)Cc2ccc(OC)cc2)N2C[C@H](c3ccccc3)N(CCc3ccc(Cl)c(Cl)c3)C(=O)C2=O)cc1	Diaph act CS 2.2
CCCc1cc(=O)[nH]c(SCC(=O)Nc2oc(C)c3c(C)n[nH]c(=O)c23)n1	none (no result: Diaph act CS, Diaphorase inh, G6PDH counter)
O=C(N/N=C/c1c(O)ccc2ccccc12)c1ccc[n+](CCO)c1	Diaphorase inh 54
O=C(c1cc(COc2ccc(F)cc2Cl)on1)N1CCCCCC1	none (no result: Diaph act CS, Diaphorase inh, G6PDH counter)
Oc1c(CN2CCCCC2)cc(Br)c2cccnc12	Diaphorase inh 57.2
Cc1nc2c(C(=O)NCCC3=CCCCC3)c[nH]n2c(=O)c1Cl	Diaphorase inh 54.5
O=[N+]([O-])c1cc(C(F)(F)F)cc([N+](=O)[O-])c1Sc1n[nH]c(C(F)(F)F)n1	none (no result: Diaph act CS, Diaphorase inh, G6PDH counter)
Nc1ccc2c(c1)C(=O)c1ccccc1-2	none (no result: Diaph act CS, Diaphorase inh, G6PDH counter)
Cn1cnc(Sc2ncnc3nc[nH]c23)c1[N+](=O)[O-]	PfG6PD inh 60.5 (no result: Diaph act CS, Diaphorase inh, G6PDH counter)
Cc1cccc(NC(=O)CSc2nc3ccccc3c(=O)n2CC2CCCO2)c1 (stereo unspecified)	none (no result: Diaph act CS, Diaphorase inh, G6PDH counter)
CCN(CC)c1ccc(N)cc1S(=O)(=O)Nc1ccc(OC)cc1	none (no result: Diaph act CS, Diaphorase inh, G6PDH counter)
